Assay results published in ChEMBL document CHEMBL1135760, “Anilinoquinazoline inhibitors of fructose 1,6-bisphosphatase bind at a novel allosteric site: synthesis, in vitro characterization, and X-ray crystallography” (J Med Chem, 2002).
pIC50: −log10 of the molar value.

Experiments:
[1] = target: Fructose-1,6-bisphosphatase 1 (Rattus norvegicus, UniProt P19112, Q51K/Q56H); assay: Concentration required for 50% Inhibition against (F16BP) Fructose-1,6-bisphosphatase in rat double mutant (Gln50Lys Gln55His) enzyme using malachite green assay
How it was run: (§1)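 Recombinant rat liver F16BPase (wild type or Gln50Lys/Gln55His double, Gln50Lys or Gln55His single mutants), expressed in E. coli BL21(DE3) and purified, 40 ng/well. Enzyme added to substrate plus compound with no preincubation. Final buffer was 50 mM HEPES pH 7.2, 100 mM KCl, 2 mM MgCl2, 2 mM EGTA, 1 mM DTT, 500 μM fructose-1,6-bisphosphate. Incubation 40 min at room temperature. Released phosphate read at 620 nm with ammonium molybdate/malachite green. Means of ≥3 experiments. Dose-response tested up to 10 μM.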

[2] = target: T1, Fructose-1,6-bisphosphatase 1 (Rattus norvegicus, UniProt P19112, Q56H); assay: Concentration required for 50% Inhibition against (F16BP) Fructose-1,6-bisphosphatase in rat single mutant (Gln55His) enzyme using malachite green assay; how it was run: as §1
[3] = Inhibition of human recombinant wild type fructose-1,6-bisphosphatase (F16BP)
[4] = target: Fructose-1,6-bisphosphatase 1 (Rattus norvegicus, UniProt P19112, Q51K); assay: Concentration required for 50% Inhibition against (F16BP) Fructose-1,6-bisphosphatase in rat single mutant (Gln50Lys) enzyme using malachite green assay; how it was run: as §1
[5] = target: T2, Fructose-1,6-bisphosphatase 1 (Rattus norvegicus, UniProt P19112); assay: Concentration required for 50% Inhibition against (F16BP) Fructose-1,6-bisphosphatase in rat wild type enzyme using malachite green assay; how it was run: as §1
T2 sequence (P19112 whole entry): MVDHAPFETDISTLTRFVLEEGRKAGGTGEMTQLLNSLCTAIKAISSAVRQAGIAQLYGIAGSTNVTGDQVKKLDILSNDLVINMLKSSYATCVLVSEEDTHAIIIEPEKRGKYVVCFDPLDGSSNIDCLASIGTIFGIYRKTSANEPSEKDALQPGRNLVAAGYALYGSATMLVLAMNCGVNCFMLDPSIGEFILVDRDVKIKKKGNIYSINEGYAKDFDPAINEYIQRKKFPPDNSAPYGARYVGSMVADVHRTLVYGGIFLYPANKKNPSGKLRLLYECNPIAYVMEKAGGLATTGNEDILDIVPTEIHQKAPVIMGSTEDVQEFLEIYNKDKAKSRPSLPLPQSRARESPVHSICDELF

[6] = target: T1, Fructose-1,6-bisphosphatase 1; assay: Concentration required for 50% Inhibition against (F16BP) Fructose-1,6-bisphosphatase in rat single mutant(Gln55His) enzyme using malachite green assay; how it was run: as §1

T1 sequence (P19112 2-363 Q56H limits assumed): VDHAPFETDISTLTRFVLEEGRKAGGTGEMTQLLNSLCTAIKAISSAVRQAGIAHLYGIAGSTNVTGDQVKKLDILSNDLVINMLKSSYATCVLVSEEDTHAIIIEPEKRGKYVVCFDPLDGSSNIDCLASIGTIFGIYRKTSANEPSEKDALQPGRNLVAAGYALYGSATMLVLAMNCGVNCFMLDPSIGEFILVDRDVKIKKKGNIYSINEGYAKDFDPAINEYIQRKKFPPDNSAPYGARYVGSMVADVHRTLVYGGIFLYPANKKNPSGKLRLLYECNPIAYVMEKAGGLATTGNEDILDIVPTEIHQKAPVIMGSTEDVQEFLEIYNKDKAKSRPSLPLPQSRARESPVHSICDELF
Sequence of Fructose-1,6-bisphosphatase 1 (Rattus norvegicus, UniProt P19112, Q51K) (P19112 2-363 Q51K limits assumed): as the sequence (P19112 2-363 Q56H limits assumed) above, with Q50K, H55Q counted along it
Sequence of Fructose-1,6-bisphosphatase 1 (Rattus norvegicus, UniProt P19112, Q51K/Q56H) (P19112 2-363 Q51K/Q56H limits assumed): as the sequence (P19112 2-363 Q56H limits assumed) above, with Q50K counted along it

Q: With `CCOc1cc2ncnc(Nc3cccc(-c4csc(C(N)=O)n4)c3)c2cc1OCC` as the compound, how does the pIC50 [1] read?
A: 6.28

Q: What about the pIC50 [2] of the same compound?
A: 5.52

Q: And the pIC50 [3]?
A: 6.03

Q: What about the pIC50 [4] of the same compound?
A: < 5.00

Q: What about the pIC50 [5] of the same compound?
A: < 5.00

Q: Which results are given for `CCOc1cc2ncnc(Nc3cccc(-c4csc(CO)n4)c3)c2cc1OCC`?
A: pIC50 [1]: 6.47; pIC50 [2]: 5.54; pIC50 [4]: < 5.00; pIC50 [5]: < 5.00

Q: With `CCOc1cc2ncnc(Nc3cccc(-c4csc(C)n4)c3)c2cc1OCC` as the compound, how does the pIC50 [1] read?
A: 6.10

Q: What about the pIC50 [3] of the same compound?
A: 6.19

Q: And the pIC50 [6]?
A: 5.42

Q: And the pIC50 [4]?
A: < 5.00

Q: What about the pIC50 [5] of the same compound?
A: < 5.00
